From ChEMBL document CHEMBL1221339, “Modulation of the inhibitor properties of dipeptidyl (acyloxy)methyl ketones toward the CaaX proteases” (Bioorg Med Chem, 2010)
Active and inactive are the calls of the source. The rule behind the calls is not given here.

How the values were obtained:
[1] = molecular target: T1, CAAX prenyl protease 2 (Saccharomyces cerevisiae S288c) (UniProt Q03530); assay: Inhibition of Saccharomyces cerevisiae SM3614 Ras converting enzyme 1 at 100 uM after 60 mins by fluorescence based proteolysis assay
T1 sequence (whole entry): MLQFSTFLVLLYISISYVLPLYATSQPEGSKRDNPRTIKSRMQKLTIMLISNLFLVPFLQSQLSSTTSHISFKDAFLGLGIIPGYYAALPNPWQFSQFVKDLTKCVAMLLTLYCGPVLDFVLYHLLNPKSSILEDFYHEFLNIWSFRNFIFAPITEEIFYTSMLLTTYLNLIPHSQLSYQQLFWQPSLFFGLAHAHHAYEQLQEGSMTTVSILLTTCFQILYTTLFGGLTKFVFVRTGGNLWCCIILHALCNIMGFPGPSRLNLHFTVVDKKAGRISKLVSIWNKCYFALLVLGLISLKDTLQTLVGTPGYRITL
Summary of the method: (§1)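 Membranes enriched for yeast Rce1p (plasmid pWS479 in SM3614, ste24Δ rce1Δ), 0.25 mg/mL final in 100 mM HEPES pH 7.5, 5 mM MgCl2. Pretreated 15 min at 30 °C with 100 µM compound, then 20 µM quenched ABz-KSKTKC(farnesyl)QLIM added. Fluorescence 320/420 nm read every 30–60 s for 60 min at 30 °C. Initial velocities give % activity vs DMSO. At least 4 replicates.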

[2] = tested on: Saccharomyces cerevisiae; assay: Inhibition of Saccharomyces cerevisiae SM3614 Ras converting enzyme 1 Ste24 mutant at 100 uM after 60 mins by fluorescence based proteolysis assay
Summary of the method: as §1, with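 “Ste24p” for “Rce1p”, “pSM1282” for “pWS479”, “ABz-KSKTKC(farnesyl)VIQL” for “quenched ABz-KSKTKC(farnesyl)QLIM”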

Row | SMILES | Activity [1] | Activity [2]
1 | CC(=O)NC(Cc1ccc(O)cc1)C(=O)N[C@@H](Cc1ccccc1)C(=O)NCC(=O)COC(=O)c1c(C)cccc1C (single isomer, unassigned) | inactive | inactive
2 | C[C@H](NC(=O)[C@H](Cc1ccccc1)NC(=O)OCc1ccccc1)C(=O)COC(=O)c1c(C(F)(F)F)cccc1C(F)(F)F | Active | Active
3 | Cc1cc(C)c(C(=O)OCC(=O)[C@H](C)NC(=O)[C@H](Cc2ccccc2)NC(=O)OCc2ccccc2)c(C)c1 | Active | Active
4 | Cc1cccc(C)c1C(=O)OCC(=O)[C@H](CCCNC(=N)N)NC(=O)[C@H](Cc1ccccc1)NC(=O)OCc1ccccc1 | Active | Active
5 | NCCCC[C@H](NC(=O)[C@H](Cc1ccccc1)NC(=O)OCc1ccccc1)C(=O)O | inactive | inactive
6 | CC(C)(C)OC(=O)NCCCC[C@H](NC(=O)[C@H](Cc1ccccc1)NC(=O)OCc1ccccc1)C(=O)CBr | inactive | inactive
7 | N=C(N)NCCC[C@H](NC(=O)[C@H](Cc1ccccc1)NC(=O)OCc1ccccc1)C(=O)COC(=O)c1c(C(F)(F)F)cccc1C(F)(F)F | Active | Active
8 | CC(=O)N[C@@H](Cc1ccc(O)cc1)C(=O)N[C@@H](Cc1ccccc1)C(=O)N[C@@H](CCCNC(=N)N)C(=O)COC(=O)c1c(C)cccc1C | inactive | inactive
9 | CC(C)(C)OC(=O)NCCCC[C@H](NC(=O)[C@H](Cc1ccccc1)NC(=O)OCc1ccccc1)C(=O)O | inactive | inactive
10 | Cc1cc(C)c(C(=O)OCC(=O)[C@H](CCCNC(=N)N)NC(=O)[C@H](Cc2ccccc2)NC(=O)OCc2ccccc2)c(C)c1 | Active | Active
11 | N=C(N)NCCC[C@H](NC(=O)[C@H](Cc1ccccc1)NC(=O)OCc1ccccc1)C(=O)COC(=O)c1ccccc1 | Active | Active

Results, then the molecule that gave them:

Row | Activity [1] | Activity [2] | SMILES
12 | Active | Active | Cc1ccc(C(=O)OCC(=O)[C@H](C)NC(=O)[C@H](Cc2ccccc2)NC(=O)OCc2ccccc2)cc1
13 | Active | Active | C[C@H](NC(=O)[C@H](Cc1ccccc1)NC(=O)OCc1ccccc1)C(=O)COC(=O)c1ccc([N+](=O)[O-])cc1
14 | Active | Active | COc1ccc(C(=O)OCC(=O)[C@H](CCCNC(=N)N)NC(=O)[C@H](Cc2ccccc2)NC(=O)OCc2ccccc2)cc1
15 | Active | Active | COc1ccc(C(=O)OCC(=O)[C@H](C)NC(=O)[C@H](Cc2ccccc2)NC(=O)OCc2ccccc2)cc1
16 | Active | Active | Cc1cccc(C)c1C(=O)OCC(=O)[C@H](C)NC(=O)[C@H](Cc1ccccc1)NC(=O)OCc1ccccc1
17 | Active | Active | N=C(N)NCCC[C@H](NC(=O)[C@H](Cc1ccccc1)NC(=O)OCc1ccccc1)C(=O)COC(=O)c1ccc([N+](=O)[O-])cc1
18 | Active | Active | Cc1ccc(C(=O)OCC(=O)[C@H](CCCNC(=N)N)NC(=O)[C@H](Cc2ccccc2)NC(=O)OCc2ccccc2)cc1
19 | Active | Active | C[C@H](NC(=O)[C@H](Cc1ccccc1)NC(=O)OCc1ccccc1)C(=O)COC(=O)c1ccccc1
